According to ChEMBL document CHEMBL2150918, “Discovery of new scaffolds for rational design of HCV NS5B polymerase inhibitors” (Eur J Med Chem, 2012):
The source made the active and inactive calls. The rule behind the calls is not given here.

Legend:
[1] = Cytotoxicity against BHK cells assessed as cell viability by firefly luciferase reporter gene assay; type: cell-based, Mesocricetus auratus; conditions: hamster
Method in brief: (§1)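 BHK-NS5B-FRLuc reporter cells (DMEM, 10% heat-inactivated FBS, G418 1 mg/mL, blasticidin 10 µg/mL, 37°C, 5% CO2) treated with 100 µM compound or matching 1% DMSO for 42 hr. Lysates read by dual luciferase. Viability taken as firefly signal versus DMSO. Polymerase inhibition taken as percent reduction of Renilla/firefly ratio versus DMSO. At least three independent experiments in duplicate.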

Hepatitis C virus [2] = assay: Inhibition of recombinant HCV1b NS5B Cdelta21 RNA dependent RNA polymerase P495L mutant TP1 binding site using poly rA/U12 template primer by liquid scintillation counting; design: species or system Hepatitis C virus subtype 1b
Method in brief: (§2)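 Radiometric RdRp assay with His6-tagged NS5BCΔ21 (wild type or P495L, M423T, M414T mutants) purified from E. coli JM109(DE3) by Ni-NTA. Template-primer poly rA/U12. Compounds diluted serially in DMSO. Started with 1.0 mM MnCl2, stopped with ice-cold 10% TCA plus 0.5 mM pyrophosphate. Incorporated UTP TCA-precipitated on GF-B filters and scintillation counted. Activity set relative to DMSO control. IC50 from nonlinear fit of 8–12 concentrations, duplicate, two independent experiments.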

Hepatitis C virus [3] = assay: Inhibition of recombinant HCV1b NS5B Cdelta21 RNA dependent RNA polymerase M414T mutant PP1 binding site using poly rA/U12 template primer by liquid scintillation counting; design: species or system Hepatitis C virus subtype 1b; method in brief: as §2
Hepatitis C virus [4] = assay: Ratio of IC50 for recombinant HCV1b NS5B Cdelta21 RNA dependent RNA polymerase M414T mutant PP1 binding site to IC50 for wild type recombinant C terminal His6-tagged HCV1b NS5B Cdelta21 RNA dependent RNA polymerase; design: species or system Hepatitis C virus subtype 1b
Hepatitis C virus [5] = assay: Ratio of IC50 for recombinant HCV1b NS5B Cdelta21 RNA dependent RNA polymerase P495L mutant TP1 binding site to IC50 for wild type recombinant C terminal His6-tagged HCV1b NS5B Cdelta21 RNA dependent RNA polymerase; design: species or system Hepatitis C virus subtype 1b
Hepatitis C virus [6] = assay: Ratio of IC50 for recombinant HCV1b NS5B Cdelta21 RNA dependent RNA polymerase M423T mutant TP2 binding site to IC50 for wild type recombinant C terminal His6-tagged HCV1b NS5B Cdelta21 RNA dependent RNA polymerase; design: species or system Hepatitis C virus subtype 1b
BHK = assay: Inhibition of intracellular HCV NS5B RNA dependent RNA polymerase activity expressed in BHK cells at 100 uM after 42 hrs by renilla luciferase reporter gene assay; type: cell-based; conditions: Hepacivirus hominis; method in brief: as §1
Hepatitis C virus [7] = assay: Inhibition of recombinant HCV1b NS5B Cdelta21 RNA dependent RNA polymerase M423T mutant TP2 binding site using poly rA/U12 template primer by liquid scintillation counting; design: species or system Hepatitis C virus subtype 1b; method in brief: as §2
Hepatitis C virus [8] = assay: Inhibition of wild type recombinant C terminal His6-tagged HCV1b NS5B Cdelta21 RNA dependent RNA polymerase activity expressed in Escherichia coli JM109 (DE3) using poly rA/U12 template primer by liquid scintillation counting; design: species or system Hepatitis C virus subtype 1b; conditions: JM 109; method in brief: as §2
Hepatitis C virus [9] = assay: Inhibition of wild type recombinant C terminal His6-tagged HCV1b NS5B Cdelta21 RNA dependent RNA polymerase activity expressed in Escherichia coli JM109 (DE3) at 100 uM using poly rA/U12 template primer by liquid scintillation counting; design: species or system Hepatitis C virus subtype 1b
Method in brief: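 Radiometric RdRp assay with wild-type NS5BCΔ21 (genotype 1b), C-terminal His6, Ni-NTA purified from E. coli JM109(DE3); poly rA/U12 template-primer. Compounds from 10 mM DMSO stocks, single-point at 100 µM. Started with 1.0 mM MnCl2, stopped with ice-cold 10% TCA/0.5 mM pyrophosphate. Incorporated radioactive UTP TCA-precipitated on GF-B filters, scintillation-counted; activity relative to DMSO control set at 100%.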

Compound	CC50 [1] [µM]	IC50 (Hepatitis C virus [2]) [µM]	IC50 (Hepatitis C virus [3]) [µM]	Ratio IC50 (Hepatitis C virus [4])	Ratio IC50 (Hepatitis C virus [5])	Ratio IC50 (Hepatitis C virus [6])	inhibition (BHK)	IC50 (Hepatitis C virus [7]) [µM]	IC50 (Hepatitis C virus [8]) [µM]	inhibition at 100 µM (Hepatitis C virus [9]) [%]
O=C(CCS(=O)(=O)c1ccccc1)N1CCN(C(=O)CCS(=O)(=O)c2ccccc2)CC1	> 100	33.5	37.8	<=1.4	<=1.4	>4.5	42.1%	> 250	33.1	≥ 50
CC1CS(=O)(=O)N(c2ccc(S(=O)(=O)Nc3cccc4cccnc34)cc2)C1=O (stereo unspecified)	> 100	43	36.1	<=1.4	<=1.4	>4.5	40.5%	> 250	36.7	≥ 50
COc1cc(/C=N/Nc2ccccc2C(=O)O)cc(Br)c1O	> 100	19.2	23.7	<=1.4	<=1.4	8.5	57.8%	172	20.3	≥ 50
O=C(O)c1ccc(Nc2nnc(-c3ccccc3)c(=O)[nH]2)cc1O	> 100	40.6	52.1	<=1.4	<=1.4	>4.5	45.1%	> 250	46.2	≥ 50
Cn1cc(C(=O)N2CCN(C(=O)c3ccc(F)cc3F)CC2)c2nn(-c3ccccc3)c(=O)c-2c1	> 100	41	44.8	<=1.4	<=1.4	>4.5	43.3%	> 250	39.5	≥ 50
Cc1cc(O)c(C(c2ccc(Cl)c(Cl)c2)c2c(O)cc(C)oc2=O)c(=O)o1	> 100	63.8	62.4	<=1.4	<=1.4	>4.5	inactive	> 250	56.8	≥ 50
COc1cc(O)c2c(c1)oc(=O)c1c3cc(O)c(O)cc3oc21 [WEDELOLACTONE]									34	
CCOC(=O)/C(C#N)=C\c1cn(CCC(=O)O)nc1-c1ccc(F)cc1	> 100	34.3	28.6	<=1.4	<=1.4	>4.5	44.2%	> 250	33	≥ 50
C/C(=N\Nc1ncnc2ccccc12)C(=O)O	> 100	14.2	22.9	<=1.4	<=1.4	7.9	62.4%	127	16	≥ 50
